# Test results as given in PMC2976041 (Biochemistry, 2010).
# Target: T1, GFP-myo1e-tail (His6-GFP-myo1e-tail) (Homo sapiens, UniProt Q12965)
# T1 sequence (Q12965 710-1108): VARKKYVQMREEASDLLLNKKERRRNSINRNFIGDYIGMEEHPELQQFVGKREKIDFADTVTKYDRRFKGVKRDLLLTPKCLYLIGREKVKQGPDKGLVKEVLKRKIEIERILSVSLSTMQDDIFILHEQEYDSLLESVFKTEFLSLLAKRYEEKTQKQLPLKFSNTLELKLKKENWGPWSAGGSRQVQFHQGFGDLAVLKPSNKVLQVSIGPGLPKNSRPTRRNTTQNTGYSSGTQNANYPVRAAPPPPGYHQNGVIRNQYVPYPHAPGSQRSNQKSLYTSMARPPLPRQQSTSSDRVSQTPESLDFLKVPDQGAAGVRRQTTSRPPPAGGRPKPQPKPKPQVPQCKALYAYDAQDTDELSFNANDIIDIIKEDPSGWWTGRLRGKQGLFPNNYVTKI
# Assay: LUV sedimentation, GFP fluorescence of supernatant
# Format: binding
# Method in brief: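 His6-GFP-myo1e-tail co-expressed with calmodulin in Sf9 cells, purified on Ni-NTA then MonoS, and quantified by A488 (ε 55,000 M⁻¹cm⁻¹). 40 nM protein was mixed with sucrose-loaded 100-nm LUVs (e.g., DOPC with 2% phosphoinositide) in HNa100 (10 mM HEPES pH 7.0, 100 mM NaCl, 1 mM EGTA, 1 mM DTT) with 1 µM calmodulin and 0.25 mg/ml GST. Spun 150,000 × g, 30 min, 25°C; supernatant GFP fluorescence read. Hyperbolic fit gave K_eff versus total lipid.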
row,Structure (SMILES),Kd
1,"CCCCCCCC/C=C\CCCCCCCC(=O)OC[C@H](COP(=O)([O-])OCC[N+](C)(C)C)OC(=O)CCCCCCC/C=C\CCCCCCCC [100% DOPC, 1,2-dioleoyl-sn-glycero-3-phosphocholine]",> 400 µM
2,"CCCCCCCC/C=C\CCCCCCCC(=O)OC[C@H](COP(=O)(O)O[C@H]1[C@H](O)[C@@H](OP(=O)(O)O)[C@H](OP(=O)(O)O)[C@@H](OP(=O)(O)O)[C@H]1O)OC(=O)CCCCCCC/C=C\CCCCCCCC [2% 18:1 PtdIns(3,4,5)P3, 1,2-dioleoyl-sn-glycerol-3-phospho-(1’-myo-inositol-3’,4’,5’-trisphosphate)]",3.2 ± 0.4 µM
3,"CCCCCCCC/C=C\CCCCCCCC(=O)OC[C@H](COP(=O)(O)OC[C@H](N)C(=O)O)OC(=O)CCCCCCC/C=C\CCCCCCCC [80% DOPS, 1,2-dioleoyl-sn-glycero-3-phospho-L-serine]",0.51 ± 0.1 µM
4,"CCCCCCCC/C=C\CCCCCCCC(=O)OC[C@H](COP(=O)(O)O[C@@H]1[C@H](O)[C@H](OP(=O)(O)O)[C@@H](O)[C@H](OP(=O)(O)O)[C@H]1O)OC(=O)CCCCCCC/C=C\CCCCCCCC [2% 18:1 PtdIns(3,5)P2, 1,2-dioleoyl-sn-glycerol-3-phospho-(1’-myo-inositol-3’,5’-bisphosphate)]",13 ± 2.1 µM
